Tested on: U2OS
Test: Multiplex assay against U2OS
Format: toxicity, cell-based
Conditions: human
Outline: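 Hoechst33342, BioTracker Green Microtubule Cytoskeleton Dye, MitoTracker Red and Annexin V Alexa Fluor 680 were added to live cells at seeding, and imaging on a CQ1 microscope at 37°C and 5% CO2 followed compound addition. Gating by CellPathfinder machine learning separated cells into Hoechst high-intensity objects or normal cells, then normal cells into healthy, pyknosed or fragmented nuclei, then pyknosed cells into mitotic or apoptotic. Per cents of healthy-nucleus cells are reported for the tubulin, mitochondrial-mass and membrane-permeability phenotypes.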

[1] = 12 h, 1 µM, compound concentration 1 uM, replicate 1
[2] = 12 h, 1 µM, compound concentration 1 uM, replicate 2
[3] = 12 h, 10 µM, compound concentration 10 uM, replicate 1
[4] = 12 h, 10 µM, compound concentration 10 uM, replicate 2
[5] = 24 h, 1 µM, compound concentration 1 uM, replicate 1
[6] = 24 h, 1 µM, compound concentration 1 uM, replicate 2
[7] = 24 h, 10 µM, compound concentration 10 uM, replicate 1
[8] = 24 h, 10 µM, compound concentration 10 uM, replicate 2
[9] = 48 h, 1 µM, compound concentration 1 uM, replicate 1
[10] = 48 h, 1 µM, compound concentration 1 uM, replicate 2
[11] = 48 h, 10 µM, compound concentration 10 uM, replicate 1
[12] = 48 h, 10 µM, compound concentration 10 uM, replicate 2

Cl.O=C(O)c1cc(-c2ccc(C3CCNCC3)cc2)c2ccc(-c3ccc(C(F)(F)F)cc3)cc2c1
Population Apoptotic (%) [1]: 25%
Population Fragmented Nuclei (%) [1]: 16%
Population Healthy Nuclei (%) [1]: 67%
Population Hoechst High Intensity Objects (%) [1]: 7%
Population Membrane Permeable-Phenotype (%) [1]: 8%
Population Mitochondria Different-Phenotype (%) [1]: 9%
Population Mitotic Cells (%) [1]: 74%
Population Normal (%) [1]: 92%
Population Pyknosed Nuclei (%) [1]: 16%
Population Tubulin-Different-Phenotype (%) [1]: 15%
Total Cell Count [1]: 201
Population Apoptotic (%) [2]: 50%
Population Fragmented Nuclei (%) [2]: 11%
Population Healthy Nuclei (%) [2]: 83%
Population Hoechst High Intensity Objects (%) [2]: 5%
Population Membrane Permeable-Phenotype (%) [2]: 3%
Population Mitochondria Different-Phenotype (%) [2]: 16%
Population Mitotic Cells (%) [2]: 50%
Population Normal (%) [2]: 94%
Population Pyknosed Nuclei (%) [2]: 5%
Population Tubulin-Different-Phenotype (%) [2]: 36%
Total Cell Count [2]: 60
Population Apoptotic (%) [3]: 41%
Population Healthy Nuclei (%) [3]: 74%
Population Hoechst High Intensity Objects (%) [3]: 2%
Population Membrane Permeable-Phenotype (%) [3]: 5%
Population Mitochondria Different-Phenotype (%) [3]: 17%
Population Mitotic Cells (%) [3]: 58%
Population Normal (%) [3]: 97%
Population Pyknosed Nuclei (%) [3]: 11%
Population Tubulin-Different-Phenotype (%) [3]: 14%
Total Cell Count [3]: 181
Population Apoptotic (%) [4]: 60%
Population Fragmented Nuclei (%) [4]: 14%
Population Healthy Nuclei (%) [4]: 64%
Population Hoechst High Intensity Objects (%) [4]: 14%
Population Membrane Permeable-Phenotype (%) [4]: 10%
Population Mitochondria Different-Phenotype (%) [4]: 13%
Population Mitotic Cells (%) [4]: 40%
Population Normal (%) [4]: 85%
Population Pyknosed Nuclei (%) [4]: 21%
Population Tubulin-Different-Phenotype (%) [4]: 23%
Total Cell Count [4]: 38
Population Apoptotic (%) [5]: 35%
Population Healthy Nuclei (%) [5]: 81%
Population Hoechst High Intensity Objects (%) [5]: 7%
Population Membrane Permeable-Phenotype (%) [5]: 3%
Population Mitotic Cells (%) [5]: 64%
Population Normal (%) [5]: 92%
Population Pyknosed Nuclei (%) [5]: 6%
Population Tubulin-Different-Phenotype (%) [5]: 12%
Total Cell Count [5]: 249
Population Apoptotic (%) [6]: 20%
Population Fragmented Nuclei (%) [6]: 11%
Population Healthy Nuclei (%) [6]: 79%
Population Hoechst High Intensity Objects (%) [6]: 3%
Population Membrane Permeable-Phenotype (%) [6]: 4%
Population Mitochondria Different-Phenotype (%) [6]: 9%
Population Mitotic Cells (%) [6]: 80%
Population Normal (%) [6]: 96%
Population Pyknosed Nuclei (%) [6]: 9%
Population Tubulin-Different-Phenotype (%) [6]: 30%
Total Cell Count [6]: 62
Population Apoptotic (%) [7]: 41%
Population Fragmented Nuclei (%) [7]: 13%
Population Healthy Nuclei (%) [7]: 72%
Population Hoechst High Intensity Objects (%) [7]: 4%
Population Membrane Permeable-Phenotype (%) [7]: 4%
Population Mitochondria Different-Phenotype (%) [7]: 12%
Population Mitotic Cells (%) [7]: 58%
Population Normal (%) [7]: 95%
Population Pyknosed Nuclei (%) [7]: 13%
Population Tubulin-Different-Phenotype (%) [7]: 13%
Total Cell Count [7]: 227
Population Apoptotic (%) [8]: 61%
Population Fragmented Nuclei (%) [8]: 17%
Population Healthy Nuclei (%) [8]: 61%
Population Hoechst High Intensity Objects (%) [8]: 8%
Population Membrane Permeable-Phenotype (%) [8]: 7%
Population Mitochondria Different-Phenotype (%) [8]: 5%
Population Mitotic Cells (%) [8]: 38%
Population Normal (%) [8]: 91%
Population Pyknosed Nuclei (%) [8]: 20%
Population Tubulin-Different-Phenotype (%) [8]: 16%
Total Cell Count [8]: 56
Population Apoptotic (%) [9]: 17%
Population Fragmented Nuclei (%) [9]: 9%
Population Healthy Nuclei (%) [9]: 81%
Population Hoechst High Intensity Objects (%) [9]: 3%
Population Membrane Permeable-Phenotype (%) [9]: 1%
Population Mitochondria Different-Phenotype (%) [9]: 17%
Population Mitotic Cells (%) [9]: 82%
Population Normal (%) [9]: 96%
Population Pyknosed Nuclei (%) [9]: 9%
Population Tubulin-Different-Phenotype (%) [9]: 12%
Total Cell Count [9]: 359
Population Apoptotic (%) [10]: 33%
Population Fragmented Nuclei (%) [10]: 6%
Population Healthy Nuclei (%) [10]: 89%
Population Hoechst High Intensity Objects (%) [10]: 2%
Population Membrane Permeable-Phenotype (%) [10]: 4%
Population Mitochondria Different-Phenotype (%) [10]: 11%
Population Mitotic Cells (%) [10]: 66%
Population Normal (%) [10]: 97%
Population Pyknosed Nuclei (%) [10]: 3%
Population Tubulin-Different-Phenotype (%) [10]: 32%
Total Cell Count [10]: 95
Population Apoptotic (%) [11]: 45%
Population Fragmented Nuclei (%) [11]: 12%
Population Healthy Nuclei (%) [11]: 65%
Population Hoechst High Intensity Objects (%) [11]: 5%
Population Membrane Permeable-Phenotype (%) [11]: 5%
Population Mitochondria Different-Phenotype (%) [11]: 7%
Population Mitotic Cells (%) [11]: 54%
Population Normal (%) [11]: 94%
Population Pyknosed Nuclei (%) [11]: 21%
Population Tubulin-Different-Phenotype (%) [11]: 14%
Total Cell Count [11]: 332
Population Apoptotic (%) [12]: 75%
Population Fragmented Nuclei (%) [12]: 17%
Population Healthy Nuclei (%) [12]: 66%
Population Hoechst High Intensity Objects (%) [12]: 10%
Population Membrane Permeable-Phenotype (%) [12]: 13%
Population Mitochondria Different-Phenotype (%) [12]: 13%
Population Mitotic Cells (%) [12]: 25%
Population Normal (%) [12]: 89%
Population Pyknosed Nuclei (%) [12]: 16%
Population Tubulin-Different-Phenotype (%) [12]: 21%
Total Cell Count [12]: 80

Source: ChEMBL document CHEMBL4689842, “EUbOPEN Chemogenomics Library wave 1” (2021)
